Five compounds from ChEMBL document CHEMBL1152267, “Peptides based on CcdB protein as novel inhibitors of bacterial topoisomerases” (Bioorg Med Chem Lett, 2008) can be followed below.

The source made the active and inactive calls. The calls are words filed in the database; no cut-off is given here.

Test [1] deals with Escherichia coli. The experiment in a line: Inhibition of Escherichia coli DNA-gyrase assessed as DNA supercoiling activity. In a few lines:
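Peptide titrated into a fixed amount of enzyme and DNA. Gyrase at 3.4 nM with relaxed DNA substrate (500 ng), 37 °C for 1 h, which fully negatively supercoils the substrate without inhibitor. Value is IC100, the lowest peptide concentration giving complete inhibition of supercoiling.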

For test [2], the system named is Escherichia coli. The experiment in a line: Inhibition of Escherichia coli topoisomerase 4 assessed as DNA relaxation activity. In a few lines: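 ATP-dependent relaxation assay. Topo IV at 5 nM with supercoiled DNA (400 ng) at 37 °C, with peptide titrated at fixed enzyme and DNA. Value is IC100, the minimum concentration completely inhibiting relaxation.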

Consider `CC[C@H](C)[C@H](NC(=O)[C@H](CCC(=O)O)NC(=O)[C@H](Cc1c[nH]c2ccccc12)NC(=O)[C@H](Cc1ccccc1)NC(=O)[C@H](CCSC)NC(=O)[C@H](CC(C)C)NC(=O)[C@H](CC(N)=O)NC(=O)[C@@H](NC(=O)[C@H](C)NC(=O)[C@H](CC(N)=O)NC(=O)[C@H](CCCCN)NC(=O)[C@@H](NC(=O)[C@H](CC(=O)O)NC(=O)[C@H](CC(N)=O)NC(=O)[C@H](CCC(=O)O)NC(=O)[C@H](CCCNC(=N)N)NC(=O)[C@H](Cc1cnc[nH]1)NC(=O)[C@H](CO)NC(=O)CCCCCNC(=O)[C@H](CC(C)C)NC(=O)[C@H](CCC(=O)O)NC(=O)[C@H](CCCNC(=N)N)NC(=O)[C@H](CO)NC(=O)[C@@H](NC(=O)[C@H](CCCCN)NC(=O)[C@H](CC(=O)O)NC(=O)[C@H](CO)NC(=O)[C@H](CC(C)C)NC(=O)[C@H](CC(C)C)NC(=O)[C@H](CCCNC(=N)N)NC(=O)CCCCCNC(=O)[C@H](CCCCN)NC(=O)[C@H](Cc1ccc(O)cc1)NC(=O)[C@@H](NC(=O)[C@H](Cc1ccc(O)cc1)NC(=O)[C@@H](NC(=O)[C@H](CCCCN)NC(=O)[C@H](Cc1ccccc1)NC(=O)[C@H](CCC(N)=O)NC(=O)[C@@H](N)CCSC)C(C)C)[C@@H](C)O)C(C)C)[C@@H](C)CC)[C@@H](C)CC)C(=O)O`, for which the outcome in the test on Escherichia coli [1] was inactive. Moreover, the IC100 in the test on Escherichia coli [2] was 5 µM.

For the compound `CC[C@H](C)[C@H](NC(=O)CNC(=O)[C@H](Cc1c[nH]c2ccccc12)NC(=O)[C@H](Cc1ccccc1)NC(=O)[C@H](CCSC)NC(=O)[C@H](CC(C)C)NC(=O)[C@H](CC(N)=O)NC(=O)[C@@H](NC(=O)[C@H](C)NC(=O)[C@H](CC(N)=O)NC(=O)[C@H](CCCCN)NC(=O)[C@@H](NC(=O)[C@H](CC(=O)O)NC(=O)[C@H](CC(N)=O)NC(=O)[C@H](CCC(=O)O)NC(=O)[C@H](CCCNC(=N)N)NC(=O)[C@H](Cc1cnc[nH]1)NC(=O)[C@H](CO)NC(=O)[C@H](CC(C)C)NC(=O)[C@H](CC(=O)O)NC(=O)[C@H](C)NC(=O)[C@@H](NC(=O)[C@H](CCC(=O)O)NC(=O)[C@H](CCC(=O)O)NC(=O)CNC(=O)[C@@H](NC(=O)[C@@H](NC(=O)[C@H](CO)NC(=O)[C@@H](NC(=O)[C@@H]1CCCN1C(=O)[C@@H](NC(=O)[C@H](CO)NC(=O)[C@H](C)NC(=O)[C@@H](N)CCSC)C(C)C)C(C)C)C(C)C)[C@@H](C)CC)C(C)C)[C@@H](C)CC)[C@@H](C)CC)C(=O)O`, the result in the test with Escherichia coli [1] and in the test with Escherichia coli [2] was inactive.

As for `CC[C@H](C)[C@H](NC(=O)CNC(=O)[C@H](Cc1c[nH]c2ccccc12)NC(=O)[C@H](Cc1ccccc1)NC(=O)[C@H](CCSC)NC(=O)[C@H](CC(C)C)NC(=O)[C@H](CC(N)=O)NC(=O)[C@@H](NC(=O)[C@H](C)NC(=O)[C@H](CC(N)=O)NC(=O)[C@H](CCCCN)NC(=O)[C@@H](NC(=O)[C@H](CC(=O)O)NC(=O)[C@H](CC(N)=O)NC(=O)[C@H](CCC(=O)O)NC(=O)[C@H](CCCNC(=N)N)NC(=O)[C@H](Cc1cnc[nH]1)NC(=O)[C@H](CO)NC(=O)CCCCCNC(=O)[C@H](CC(C)C)NC(=O)[C@H](CCC(=O)O)NC(=O)[C@H](CCCNC(=N)N)NC(=O)[C@H](CO)NC(=O)[C@@H](NC(=O)[C@H](CCCCN)NC(=O)[C@H](CC(=O)O)NC(=O)[C@H](CO)NC(=O)[C@H](CC(C)C)NC(=O)[C@H](CC(C)C)NC(=O)[C@H](CCCNC(=N)N)NC(=O)CCCCCNC(=O)[C@H](CCCCN)NC(=O)[C@H](Cc1ccc(O)cc1)NC(=O)[C@@H](NC(=O)[C@H](Cc1ccc(O)cc1)NC(=O)[C@@H](NC(=O)[C@H](CCCCN)NC(=O)[C@H](Cc1ccccc1)NC(=O)[C@H](CCC(N)=O)NC(=O)[C@@H](N)CCSC)C(C)C)[C@@H](C)O)C(C)C)[C@@H](C)CC)[C@@H](C)CC)C(=O)O`, the IC100 was 10 µM with Escherichia coli [1] and 5 µM with Escherichia coli [2].

Take `CC[C@H](C)[C@H](NC(=O)CNC(=O)[C@H](Cc1c[nH]c2ccccc12)NC(=O)[C@H](Cc1ccccc1)NC(=O)[C@H](CCSC)NC(=O)[C@H](CC(C)C)NC(=O)[C@H](CC(N)=O)NC(=O)[C@@H](NC(=O)[C@H](C)NC(=O)[C@H](CC(N)=O)NC(=O)[C@H](CCCCN)NC(=O)[C@@H](NC(=O)[C@H](CC(=O)O)NC(=O)[C@H](CC(N)=O)NC(=O)[C@H](CCC(=O)O)NC(=O)[C@H](CCCNC(=N)N)NC(=O)[C@H](Cc1cnc[nH]1)NC(=O)[C@@H](N)CO)[C@@H](C)CC)[C@@H](C)CC)C(=O)O`: the IC100 in the test on Escherichia coli [1] turned out to be 60 µM; in the test with Escherichia coli [2], 15 µM.

Consider `CC[C@H](C)[C@H](NC(=O)CNC(=O)[C@H](Cc1c[nH]c2ccccc12)NC(=O)[C@H](Cc1ccccc1)NC(=O)[C@H](CCSC)NC(=O)[C@H](CC(C)C)NC(=O)[C@H](CC(N)=O)NC(=O)[C@@H](NC(=O)[C@H](C)NC(=O)[C@H](CC(N)=O)NC(=O)[C@H](CCCCN)NC(=O)[C@@H](NC(=O)[C@H](CC(=O)O)NC(=O)[C@H](CC(N)=O)NC(=O)[C@H](CCC(=O)O)NC(=O)[C@H](CCCNC(=N)N)NC(=O)[C@H](Cc1cnc[nH]1)NC(=O)[C@H](CO)NC(=O)CCCCCNC(=O)[C@H](CCCCN)NC(=O)[C@H](Cc1ccc(O)cc1)NC(=O)[C@@H](NC(=O)[C@H](Cc1ccc(O)cc1)NC(=O)[C@@H](NC(=O)[C@H](CCCCN)NC(=O)[C@H](Cc1ccccc1)NC(=O)[C@H](CCC(N)=O)NC(=O)[C@@H](N)CCSC)C(C)C)[C@@H](C)O)[C@@H](C)CC)[C@@H](C)CC)C(=O)O`, for which the values for the IC100 with Escherichia coli [1] and with Escherichia coli [2] were 40 µM and 15 µM, respectively.
